# Test results as given in ChEMBL document CHEMBL1142063, “Synthesis of omeprazole analogues and evaluation of these as potential inhibitors of the multidrug efflux pump NorA of Staphylococcus aureus” (2007).
# Columns and labels:
# Staphylococcus aureus [1] = test: Antibacterial activity against Staphylococcus aureus SA1199B overexpressing NorA at 5 ug by disk diffusion method; format: functional; details: read-out: IZ
# Method in brief: (§1)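 Agar diffusion on Mueller-Hinton agar (adjusted to 20 μg/ml Ca²⁺ and 10 μg/ml Mg²⁺), used plain or with the efflux inhibitor incorporated at the stated concentration. Disks were 5 μg for the fluoroquinolones and 30 μg for chloramphenicol. Plates were incubated overnight at 37°C, and inhibition zone diameters were measured. Values are means of at least three independent experiments.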
# Staphylococcus aureus [2] = test: Increase in 2 ug/ml Norfloxacin antibacterial activity against wild type Staphylococcus aureus SA1199 at 128 ug/ml by checker board method; format: functional
# Staphylococcus aureus [3] = test: Increase in 30 ug chloramphenicol antibacterial activity against Staphylococcus aureus SA1199B mutant overexpressing NorA at 128 ug/ml by disk diffusion method; format: functional; method in brief: as §1
# Staphylococcus aureus [4] = test: Antibacterial activity against Staphylococcus aureus; format: functional
# Method in brief: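 Tube broth dilution MIC against SA-1199 and NorA-overproducing SA-1199B in Mueller-Hinton broth with 20 μg/ml Ca²⁺ and 10 μg/ml Mg²⁺. Inoculum was a 4–5 h 37°C culture diluted 1/10 (≈10⁶ CFU/ml). Compound range was 512 to 1 μg/ml, dissolved in DMSO (final ≤4%).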
# Staphylococcus aureus [5] = test: Increase in 16 ug/ml Norfloxacin accumulation in Staphylococcus aureus SA1199B mutant overexpressing NorA measured per milligram of cell protein at 128 ug/ml after 20 mins; format: functional, organism-based
# Method in brief: (§2)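 SA-1199B was grown to mid-exponential phase in MH broth (4–5 h, 37°C, shaken), then washed and resuspended in 50 mM sodium phosphate, pH 7.0. Cells got norfloxacin at one-quarter MIC, alone or with inhibitor at 128 μg/ml. At 5–20 min, cells were spun through silicone-paraffin oil into orthophosphoric acid. Norfloxacin was measured by HPLC fluorescence (ex 240/[…]) as ng/mg BCA protein. Means of triplicate experiments.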
# Staphylococcus aureus [6] = test: Increase in 5 ug ofloxacin antibacterial activity against Staphylococcus aureus SA1199B mutant overexpressing NorA at 128 ug/ml by disk diffusion method; format: functional; method in brief: as §1
# Staphylococcus aureus [7] = test: Increase in 16 ug/ml Norfloxacin accumulation in Staphylococcus aureus SA1199B mutant overexpressing NorA measured per mg of cell protein at 128 ug/ml after 5 mins; format: functional, organism-based; method in brief: as §2
# Staphylococcus aureus [8] = test: Increase in 5 ug sparfloxacin antibacterial activity against Staphylococcus aureus SA1199B mutant overexpressing NorA at 128 ug/ml by disk diffusion method; format: functional; method in brief: as §1
# Staphylococcus aureus [9] = test: Increase in 5 ug moxifloxacin antibacterial activity against Staphylococcus aureus SA1199B mutant overexpressing NorA at 128 ug/ml by disk diffusion method; format: functional; method in brief: as §1
# Staphylococcus aureus [10] = test: Increase in 5 ug ciprofloxacin antibacterial activity against Staphylococcus aureus SA1199B mutant overexpressing NorA at 128 ug/ml by disk diffusion method; format: functional; method in brief: as §1
# Staphylococcus aureus [11] = test: Increase in 64 ug/ml Norfloxacin antibacterial activity against Staphylococcus aureus SA1199B mutant overexpressing NorA at 128 ug/ml by checker board method; format: functional
# Staphylococcus aureus [12] = test: Increase in 16 ug/ml Norfloxacin accumulation in wild type Staphylococcus aureus SA1199 at 128 ug/ml after 20 mins; format: functional
# Method in brief: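 Mid-exponential SA-1199 cells were washed and resuspended in 50 mM sodium phosphate, pH 7.0. They were exposed at time zero to norfloxacin at one-quarter MIC, alone or with EPI at 128 μg/ml. At 5–20 min, cells were spun through silicone-paraffin oil into orthophosphoric acid. Lysate norfloxacin was measured by C18 HPLC with fluorescence detection (ex 240, em 280 nm) and normalized to BCA protein (ng/mg). Triplicate experiments, mean reported.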
# Staphylococcus aureus [13] = test: Increase in 5 ug Norfloxacin antibacterial activity against Staphylococcus aureus SA1199B mutant overexpressing NorA at 128 ug/ml by disk diffusion method; format: functional; method in brief: as §1
# Staphylococcus aureus [14] = test: Increase in 5 ug levofloxacin antibacterial activity against Staphylococcus aureus SA1199B mutant overexpressing NorA at 128 ug/ml by disk diffusion method; format: functional; method in brief: as §1
# Staphylococcus aureus [15] = test: Increase in 16 ug/ml Norfloxacin accumulation in Staphylococcus aureus SA1199B mutant overexpressing NorA at 128 ug/ml after 20 mins; format: functional; method in brief: as §2
smiles,measurement,setting,value
CCn1cc(C(=O)O)c(=O)c2cc(F)c(N3CCNCC3)cc21 [NORFLOXACIN],zone of inhibition at 5 µg/disc,Staphylococcus aureus [1],27 mm
[O-][S+](Cc1nc2ccccc2n2cccc12)c1nc2ccccc2[nH]1 (centres undefined),MIC,Staphylococcus aureus [2],1 µg/mL
same,inhibition zone (IZ),Staphylococcus aureus [3],25 mm
same,MIC,Staphylococcus aureus [4],> 512 µg/mL
same,Drug uptake,Staphylococcus aureus [5],400 ng/mg
same,inhibition zone (IZ),Staphylococcus aureus [6],23 mm
same,Drug uptake,Staphylococcus aureus [7],270 ng/mg
same,inhibition zone (IZ),Staphylococcus aureus [8],28 mm
same,inhibition zone (IZ),Staphylococcus aureus [9],28 mm
same,inhibition zone (IZ),Staphylococcus aureus [10],19 mm
same,MIC,Staphylococcus aureus [11],16 µg/mL
same,Activity,Staphylococcus aureus [12],10%
same,inhibition zone (IZ),Staphylococcus aureus [13],10 mm
same,inhibition zone (IZ),Staphylococcus aureus [14],24 mm
same,Activity,Staphylococcus aureus [15],40%
COc1c(N2C[C@@H]3CCCN[C@@H]3C2)c(F)cc2c(=O)c(C(=O)O)cn(C3CC3)c12 [MOXIFLOXACIN],zone of inhibition at 5 µg/disc,Staphylococcus aureus [1],27 mm
O=C(O)c1cn(C2CC2)c2cc(N3CCNCC3)c(F)cc2c1=O [CIPROFLOXACIN],zone of inhibition at 5 µg/disc,Staphylococcus aureus [1],13 mm
COc1ccc2[nH]c([S+]([O-])Cc3nc4cc(OC)ccc4n4cccc34)nc2c1 (centres undefined),MIC,Staphylococcus aureus [2],1 µg/mL
same,inhibition zone (IZ),Staphylococcus aureus [3],27 mm
same,MIC,Staphylococcus aureus [4],> 512 µg/mL
same,Drug uptake,Staphylococcus aureus [5],400 ng/mg
same,inhibition zone (IZ),Staphylococcus aureus [6],25 mm
same,Drug uptake,Staphylococcus aureus [7],270 ng/mg
same,inhibition zone (IZ),Staphylococcus aureus [8],29 mm
same,inhibition zone (IZ),Staphylococcus aureus [9],28 mm
same,inhibition zone (IZ),Staphylococcus aureus [10],24 mm
same,MIC,Staphylococcus aureus [11],8 µg/mL
same,Activity,Staphylococcus aureus [12],10%
same,inhibition zone (IZ),Staphylococcus aureus [13],16 mm
same,inhibition zone (IZ),Staphylococcus aureus [14],24 mm
same,Activity,Staphylococcus aureus [15],40%
CC1COc2c(N3CCN(C)CC3)c(F)cc3c(=O)c(C(=O)O)cn1c23 (centres undefined) [OFLOXACIN],zone of inhibition at 5 µg/disc,Staphylococcus aureus [1],27 mm
COc1ccc2c(c1)nc([S+]([O-])Cc1nc3ccccc3n3cccc13)c1cccn12 (centres undefined),MIC,Staphylococcus aureus [2],2 µg/mL
same,inhibition zone (IZ),Staphylococcus aureus [3],25 mm
same,MIC,Staphylococcus aureus [4],> 512 µg/mL
same,inhibition zone (IZ),Staphylococcus aureus [6],19 mm
same,inhibition zone (IZ),Staphylococcus aureus [8],27 mm
same,inhibition zone (IZ),Staphylococcus aureus [9],27 mm
same,inhibition zone (IZ),Staphylococcus aureus [10],17 mm
same,MIC,Staphylococcus aureus [11],32 µg/mL
same,inhibition zone (IZ),Staphylococcus aureus [13],6 mm
same,inhibition zone (IZ),Staphylococcus aureus [14],22 mm
[O-][S+](Cc1nc2ccccc2n2cccc12)c1ccccn1 (centres undefined),MIC,Staphylococcus aureus [2],2 µg/mL
same,inhibition zone (IZ),Staphylococcus aureus [3],25 mm
same,MIC,Staphylococcus aureus [4],> 512 µg/mL
same,inhibition zone (IZ),Staphylococcus aureus [6],20 mm
same,inhibition zone (IZ),Staphylococcus aureus [8],27 mm
same,inhibition zone (IZ),Staphylococcus aureus [9],27 mm
same,inhibition zone (IZ),Staphylococcus aureus [10],17 mm
same,MIC,Staphylococcus aureus [11],32 µg/mL
same,inhibition zone (IZ),Staphylococcus aureus [13],6 mm
same,inhibition zone (IZ),Staphylococcus aureus [14],22 mm
Cn1c([S+]([O-])Cc2nc3ccccc3n3cccc23)nc2ccccc21 (centres undefined),MIC,Staphylococcus aureus [2],2 µg/mL
same,inhibition zone (IZ),Staphylococcus aureus [3],25 mm
same,MIC,Staphylococcus aureus [4],> 512 µg/mL
same,inhibition zone (IZ),Staphylococcus aureus [6],20 mm
same,inhibition zone (IZ),Staphylococcus aureus [8],27 mm
same,inhibition zone (IZ),Staphylococcus aureus [9],27 mm
same,inhibition zone (IZ),Staphylococcus aureus [10],15 mm
same,MIC,Staphylococcus aureus [11],32 µg/mL
same,inhibition zone (IZ),Staphylococcus aureus [13],6 mm
same,inhibition zone (IZ),Staphylococcus aureus [14],23 mm
Cn1ccnc1[S+]([O-])Cc1nc2ccccc2n2cccc12 (centres undefined),MIC,Staphylococcus aureus [2],2 µg/mL
same,inhibition zone (IZ),Staphylococcus aureus [3],25 mm
same,MIC,Staphylococcus aureus [4],> 512 µg/mL
same,inhibition zone (IZ),Staphylococcus aureus [6],19 mm
same,inhibition zone (IZ),Staphylococcus aureus [8],27 mm
same,inhibition zone (IZ),Staphylococcus aureus [9],27 mm
same,inhibition zone (IZ),Staphylococcus aureus [10],14 mm
same,MIC,Staphylococcus aureus [11],32 µg/mL
same,inhibition zone (IZ),Staphylococcus aureus [13],6 mm
same,inhibition zone (IZ),Staphylococcus aureus [14],22 mm
COc1ccc2[nH]c([S+]([O-])Cc3nc4ccc(Cl)cc4n4cccc34)nc2c1 (centres undefined),MIC,Staphylococcus aureus [2],1 µg/mL
same,inhibition zone (IZ),Staphylococcus aureus [3],25 mm
same,MIC,Staphylococcus aureus [4],> 512 µg/mL
same,Drug uptake,Staphylococcus aureus [5],400 ng/mg
same,inhibition zone (IZ),Staphylococcus aureus [6],21 mm
same,Drug uptake,Staphylococcus aureus [7],270 ng/mg
same,inhibition zone (IZ),Staphylococcus aureus [8],27 mm
same,inhibition zone (IZ),Staphylococcus aureus [9],27 mm
same,inhibition zone (IZ),Staphylococcus aureus [10],19 mm
same,MIC,Staphylococcus aureus [11],16 µg/mL
same,Activity,Staphylococcus aureus [12],10%
same,inhibition zone (IZ),Staphylococcus aureus [13],10 mm
same,inhibition zone (IZ),Staphylococcus aureus [14],23 mm
same,Activity,Staphylococcus aureus [15],40%
COc1ccc2[nH]c([S+]([O-])Cc3nc4ccccc4n4cccc34)nc2c1 (centres undefined),MIC,Staphylococcus aureus [2],1 µg/mL
same,inhibition zone (IZ),Staphylococcus aureus [3],26 mm
same,MIC,Staphylococcus aureus [4],> 512 µg/mL
same,Drug uptake,Staphylococcus aureus [5],400 ng/mg
same,inhibition zone (IZ),Staphylococcus aureus [6],25 mm
same,Drug uptake,Staphylococcus aureus [7],270 ng/mg
same,inhibition zone (IZ),Staphylococcus aureus [8],27 mm
same,inhibition zone (IZ),Staphylococcus aureus [9],28 mm
same,inhibition zone (IZ),Staphylococcus aureus [10],24 mm
same,MIC,Staphylococcus aureus [11],8 µg/mL
same,Activity,Staphylococcus aureus [12],10%
same,inhibition zone (IZ),Staphylococcus aureus [13],15 mm
same,inhibition zone (IZ),Staphylococcus aureus [14],24 mm
same,Activity,Staphylococcus aureus [15],40%
[O-][S+](Cc1nc2ccccc2n2cccc12)c1ncc[nH]1 (centres undefined),MIC,Staphylococcus aureus [2],2 µg/mL
same,inhibition zone (IZ),Staphylococcus aureus [3],25 mm
same,MIC,Staphylococcus aureus [4],> 512 µg/mL
same,inhibition zone (IZ),Staphylococcus aureus [6],19 mm
same,inhibition zone (IZ),Staphylococcus aureus [8],27 mm
same,inhibition zone (IZ),Staphylococcus aureus [9],27 mm
same,inhibition zone (IZ),Staphylococcus aureus [10],15 mm
same,MIC,Staphylococcus aureus [11],32 µg/mL
same,inhibition zone (IZ),Staphylococcus aureus [13],6 mm
same,inhibition zone (IZ),Staphylococcus aureus [14],22 mm
COc1ccc2c(c1)nc(C[S+]([O-])c1nc3ccccc3[nH]1)c1cccn12 (centres undefined),MIC,Staphylococcus aureus [2],1 µg/mL
same,inhibition zone (IZ),Staphylococcus aureus [3],26 mm
same,MIC,Staphylococcus aureus [4],> 512 µg/mL
same,Drug uptake,Staphylococcus aureus [5],400 ng/mg
same,inhibition zone (IZ),Staphylococcus aureus [6],25 mm
same,Drug uptake,Staphylococcus aureus [7],270 ng/mg
same,inhibition zone (IZ),Staphylococcus aureus [8],28 mm
same,inhibition zone (IZ),Staphylococcus aureus [9],28 mm
same,inhibition zone (IZ),Staphylococcus aureus [10],22 mm
same,MIC,Staphylococcus aureus [11],8 µg/mL
same,Activity,Staphylococcus aureus [12],10%
same,inhibition zone (IZ),Staphylococcus aureus [13],13 mm
same,inhibition zone (IZ),Staphylococcus aureus [14],24 mm
same,Activity,Staphylococcus aureus [15],40%
